# Assay results collected from several papers.
# Target: Protein kinase C iota type (PRKCI, Homo sapiens, UniProt P41743)
# One construct used (P41743 1-596): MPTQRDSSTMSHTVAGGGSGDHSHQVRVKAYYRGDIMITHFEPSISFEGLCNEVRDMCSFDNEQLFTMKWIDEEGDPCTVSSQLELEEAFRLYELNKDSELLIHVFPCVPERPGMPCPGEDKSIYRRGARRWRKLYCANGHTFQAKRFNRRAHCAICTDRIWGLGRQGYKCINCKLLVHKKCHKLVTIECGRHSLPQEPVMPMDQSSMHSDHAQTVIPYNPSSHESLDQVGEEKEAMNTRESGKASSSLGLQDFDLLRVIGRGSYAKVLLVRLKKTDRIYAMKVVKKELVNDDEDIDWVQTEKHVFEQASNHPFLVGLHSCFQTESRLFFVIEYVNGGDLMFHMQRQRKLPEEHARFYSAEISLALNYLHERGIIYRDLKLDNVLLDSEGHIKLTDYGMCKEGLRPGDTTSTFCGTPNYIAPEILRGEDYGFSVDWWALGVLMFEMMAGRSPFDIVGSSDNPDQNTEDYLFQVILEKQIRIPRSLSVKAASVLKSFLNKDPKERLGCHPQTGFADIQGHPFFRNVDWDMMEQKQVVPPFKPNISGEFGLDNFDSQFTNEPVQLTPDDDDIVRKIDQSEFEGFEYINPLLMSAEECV
Compound,observed,mode,method,concentration,notes,endpoint,value
COc1ccc2[nH]c3c4[nH]c5ccc(OC)cc5c4c4c(c3c2c1)C(=O)NC4=O,binding,,,1 µM,,remaining binding,63%
C1=C/COCc2cc(ccc2OCCN2CCCC2)Nc2nccc(n2)-c2cccc(c2)COC/1,binding,,,0.1 µM,,remaining binding,95%
Cc1cc(O)c(-c2ccc([C@@H](C)CN(C)C)cc2)c2c1[nH]c(=O)c1sccc12,cell-free assay,inhibitor,,0.1 µM,lysate,inhibition,7.26%
CCCCC(=O)Nc1ccc(-c2ccc3ncn(CCC)c(=O)c3c2)cn1,binding,,competition with immobilised ligand,0.5 µM,,remaining binding,91%
CC#CC(=O)N1CCC[C@H]1c1nc(-c2ccc(C(=O)Nc3ccccn3)cc2)c2c(N)nccn12,enzyme activity,inhibitor,,1 µM,,inhibition,0%
CN1CCN(C(=O)c2ccc(NC(=O)Nc3ccc(N(C)c4ccnc(Nc5ccc(CS(C)(=O)=O)cc5)n4)cc3)cc2)CC1,binding,,,1 µM,,remaining binding,74%
CC(C)S(=O)(=O)c1ccc2nccc(Nc3ccc4sc(C5CCCC5)nc4c3)c2c1,enzyme activity,inhibitor,,1 µM,,activity vs control,107%
CO[C@@H]1[C@H](N(C)C(=O)c2ccccc2)C[C@H]2O[C@]1(C)n1c3ccccc3c3c4c(c5c6ccccc6n2c5c31)C(=O)NC4,enzyme activity,inhibitor,,1 µM,,inhibition,43%
